Measurements from ChEMBL document CHEMBL4382247, “A novel series of napabucasin derivatives as orally active inhibitors of signal transducer and activator of transcription 3 (STAT3)” (Eur J Med Chem, 2019).
≈ marks a conversion by molar mass, not a printed value. Calls of active or inactive are those of the source. The rule behind the calls is not given here.

Key:
[1] = system: HT-29; test: Antiproliferative activity against human HT-29 cells after 72 hrs by MTT assay; format: functional, cell-based; details: HT-29, 72 h
Method in brief: (§1)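 Cells seeded at 5 × 10^3 per well and cultured 24 h before compound addition at varied concentrations, then grown a further 72 h; 0.5% DMSO as solvent control. MTT (5mg/ml solution) added for 4 h, formazan dissolved in DMSO, absorbance read at 570nm. Each treatment in triplicate; Mean ± SD.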

[2] = system: U-251; test: Decrease in total STAT3 level in human U251 cells at 200 nM after 24 hrs by Western blot analysis; format: ADME, cell-based; details: u-251, 24 h, 0.2 µM
Method in brief: (§2)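 Cells treated 24 and 48 h. Lysed in RIPA with protease inhibitors, protein quantified by BCA, equal amounts run on 10% SDS-PAGE and transferred to PVDF. Blocked in 5% milk, probed overnight at 4 °C with anti-total STAT3, anti-p-STAT3 (Tyr705) and GAPDH antibodies. ECL detection.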

[3] = Aqueous solubility of the compound in water at 2 mg after 24 hrs by HPLC analysis; format: physicochemical
Method in brief: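 Aqueous solubility measured by HPLC against calibration standards at 15–125 µg/mL. Values are the mean of at least three determinations ± SD.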

[4] = Toxicity in BALB/c mouse implanted with mouse CT26 cells assessed as effect on kidney morphology by measuring edema at 50 mg/kg, po administered once daily by H and E staining based histopathological analysis; format: organism-based; details: in vivo
Method in brief: (§3)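 CT-26 subcutaneous flank tumour model in male BALB/c mice, five per group, dosed orally at 50mg/kg daily in 5% NMP/95% PEG 400 versus vehicle. After treatment, heart, liver, spleen, lung and kidney collected, sectioned and stained with H&E for histological examination.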

[5] = biological target: T1, Signal transducer and activator of transcription 3 (Homo sapiens, UniProt P40763); test: Binding affinity to recombinant N-terminal His-tagged STAT3 (unknown origin) expressed in baculovirus infected Sf9 insect cells by SPR analysis
Method in brief: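 STAT3 made by baculovirus: bacmid generated in Sf9, virus amplified in Sf9, protein expressed in High Five cells. Purified on Ni-NTA and by gel filtration (>90% pure). Amine-coupled to a CM5 chip. Compound run at 18.75–600 nM in 5% DMSO/PBS on Biacore X100. KD taken from equilibrium fit.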

[6] = Cardiotoxicity in BALB/c mouse implanted with mouse CT26 cells assessed as effect on heart morphology by measuring cell inflammation at 50 mg/kg, po administered once daily by H and E staining based histopathological analysis; format: toxicity, organism-based; details: in vivo; method in brief: as §3
[7] = Toxicity in BALB/c mouse implanted with mouse CT26 cells assessed as effect on lung morphology by measuring edema at 50 mg/kg, po administered once daily by H and E staining based histopathological analysis; format: organism-based; details: in vivo; method in brief: as §3
[8] = Toxicity in BALB/c mouse implanted with mouse CT26 cells assessed as effect on spleen morphology by measuring cell inflammation at 50 mg/kg, po administered once daily by H and E staining based histopathological analysis; format: organism-based; details: in vivo; method in brief: as §3
[9] = system: U-251; test: Antiproliferative activity against human U251 cells after 72 hrs by MTT assay; format: functional, cell-based; details: U-251, 72 h; method in brief: as §1
[10] = system: CT26; test: Antitumor activity against mouse CT26 cells implanted in BALB/c mouse assessed as tumor growth at 50 mg/kg, po administered once daily measured every 3 days relative to control; format: functional
Method in brief: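 Male BALB/c mice, 6 weeks old, given 1 × 10^6 CT-26 cells subcutaneously in the right flank. At about 70 mm3 tumour volume, randomized into groups of five and dosed orally once daily with 50mg/kg or vehicle (5% NMP in PEG 400). Tumours measured by caliper every 3 days, V = ab^2/2. Tumours weighed at sacrifice. TGI computed from mean tumour weights. T/C computed as mean RTV (Vt/V0) treated over control.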

[11] = Toxicity in BALB/c mouse implanted with mouse CT26 cells assessed as effect on kidney morphology by measuring necrosis at 50 mg/kg, po administered once daily by H and E staining based histopathological analysis; format: organism-based; details: in vivo; method in brief: as §3
[12] = system: U-251; test: Decrease in total STAT3 level in human U251 cells at 200 nM after 24 to 48 hrs by sandwich-ELISA; format: ADME, cell-based; details: u-251, 0.2 µM
Method in brief: (§4)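 Cells treated 24 or 48 h. Whole-cell lysates made in lysis buffer with protease inhibitor cocktail. Total STAT3 and p-STAT3 Y705 measured by sandwich ELISA. Three repeats; groups compared with control by paired t-test; means ± S.D.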

[13] = Toxicity in BALB/c mouse implanted with mouse CT26 cells assessed as effect on spleen morphology by measuring edema at 50 mg/kg, po administered once daily by H and E staining based histopathological analysis; format: organism-based; details: in vivo; method in brief: as §3
[14] = system: HepG2; test: Antiproliferative activity against human HepG2 cells after 72 hrs by MTT assay; format: functional, cell-based; details: HepG2, 72 h; method in brief: as §1
[15] = system: HepG2; test: Decrease in total STAT3 level in human HepG2 cells at 400 nM after 24 to 48 hrs by sandwich-ELISA; format: ADME, cell-based; details: hepg2, 0.4 µM; method in brief: as §4
[16] = Toxicity in BALB/c mouse implanted with mouse CT26 cells assessed as behavioral alteration at 50 mg/kg, po administered once daily; format: organism-based; details: in vivo
Method in brief: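 Mice bearing subcutaneous CT-26 tumours, five per group, given 50mg/kg orally each day in 5% NMP/PEG 400, with an equal-volume vehicle control group. Body weight and behaviour monitored over the treatment period.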

[17] = system: PC-3; test: Antiproliferative activity against human PC3 cells after 72 hrs by MTT assay; format: functional, cell-based; details: PC-3, 72 h; method in brief: as §1
[18] = Toxicity in BALB/c mouse implanted with mouse CT26 cells assessed as effect on lung morphology by measuring cell inflammation at 50 mg/kg, po administered once daily by H and E staining based histopathological analysis; format: organism-based; details: in vivo; method in brief: as §3
[19] = system: U-251; test: Potency index, ratio of napabucasin IC50 to test compound IC50 for human U251 cells; format: functional
[20] = Cardiotoxicity in BALB/c mouse implanted with mouse CT26 cells assessed as effect on heart morphology by measuring edema at 50 mg/kg, po administered once daily by H and E staining based histopathological analysis; format: toxicity, organism-based; details: in vivo; method in brief: as §3
[21] = Toxicity in BALB/c mouse implanted with mouse CT26 cells assessed as effect on kidney morphology by measuring cell inflammation at 50 mg/kg, po administered once daily by H and E staining based histopathological analysis; format: organism-based; details: in vivo; method in brief: as §3
[22] = system: HepG2; test: Potency index, ratio of napabucasin IC50 to test compound IC50 for human HepG2 cells; format: functional
[23] = Cardiotoxicity in BALB/c mouse implanted with mouse CT26 cells assessed as effect on heart morphology by measuring necrosis at 50 mg/kg, po administered once daily by H and E staining based histopathological analysis; format: toxicity, organism-based; details: in vivo; method in brief: as §3
[24] = system: HepG2; test: Decrease in total STAT3 level in human HepG2 cells at 400 nM after 24 hrs by Western blot analysis; format: ADME, cell-based; details: hepg2, 24 h, 0.4 µM; method in brief: as §2
[25] = Hepatotoxicity in BALB/c mouse implanted with mouse CT26 cells assessed as effect on liver morphology by measuring necrosis at 50 mg/kg, po administered once daily by H and E staining based histopathological analysis; format: toxicity, organism-based; details: in vivo; method in brief: as §3
[26] = system: CT26; test: Potency index, ratio of napabucasin IC50 to test compound IC50 for mouse CT26 cells; format: functional
[27] = biological target: T1, Signal transducer and activator of transcription 3; test: Inhibition of STAT3 phosphorylation at Y705 residue in human U251 cells at 200 nM after 24 hrs by Western blot analysis; format: cell-based; method in brief: as §2

T1 sequence (P40763 whole entry): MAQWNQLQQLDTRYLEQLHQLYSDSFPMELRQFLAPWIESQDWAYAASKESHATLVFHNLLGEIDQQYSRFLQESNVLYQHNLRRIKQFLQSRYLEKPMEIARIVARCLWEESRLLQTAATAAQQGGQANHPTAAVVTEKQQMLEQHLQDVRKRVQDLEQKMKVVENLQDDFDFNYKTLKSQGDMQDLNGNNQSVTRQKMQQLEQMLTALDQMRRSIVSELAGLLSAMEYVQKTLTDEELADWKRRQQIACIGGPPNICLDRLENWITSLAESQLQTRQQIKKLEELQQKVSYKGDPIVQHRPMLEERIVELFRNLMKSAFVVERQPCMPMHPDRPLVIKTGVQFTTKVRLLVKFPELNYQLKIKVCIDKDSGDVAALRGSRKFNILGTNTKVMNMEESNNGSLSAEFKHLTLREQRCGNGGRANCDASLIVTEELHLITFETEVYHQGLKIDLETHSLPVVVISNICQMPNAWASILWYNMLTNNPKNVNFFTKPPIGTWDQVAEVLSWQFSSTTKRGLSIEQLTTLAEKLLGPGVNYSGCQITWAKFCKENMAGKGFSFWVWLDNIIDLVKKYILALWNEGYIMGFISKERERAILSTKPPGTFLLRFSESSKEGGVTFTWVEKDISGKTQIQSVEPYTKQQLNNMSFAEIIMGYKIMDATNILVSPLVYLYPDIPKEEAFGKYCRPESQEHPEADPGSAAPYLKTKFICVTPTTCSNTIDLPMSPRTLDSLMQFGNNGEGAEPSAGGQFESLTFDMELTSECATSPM

O=C(NCCN1CCCCC1)c1cc2c(o1)C(=O)c1ccccc1C2=O
IC50 [1]: 70 nM | Activity [2]: Toxic | solubility at 24 h [3]: 201 µM (≈ 70.8 µg/mL) | Activity [4]: Non-Toxic | Kd [5]: 110 nM | Activity [6]: Non-Toxic | Activity [7]: Non-Toxic | Activity [8]: Non-Toxic | IC50 [9]: 220 nM | T/C [10]: 28% | Activity [11]: Non-Toxic | Activity [12]: Toxic | Activity [13]: Non-Toxic | IC50 [14]: 490 nM | Activity [15]: Toxic | Activity [16]: Non-Toxic | IC50 [17]: 4130 nM | Activity [18]: Non-Toxic | Ratio IC50 [19]: >10 | Activity [20]: Non-Toxic | Activity [21]: Non-Toxic | Ratio IC50 [22]: >10 | Activity [23]: Non-Toxic | Activity [24]: Toxic | Activity [25]: Non-Toxic | Ratio IC50 [26]: >10 | inhibition [27]: Active
